Several values for one entry are separate records, joined by “and”; a condition that tells them apart may be missing. Equal values may be shown once. Activity calls are given as the source filed them. The calls are words filed in the database; no cut-off is given here.

For assay [1], the system named is Plenodomus lingam. The experiment in a line: Inhibition of Leptosphaeria maculans BoLm assessed as conversion of brassinin to indole-3-carboxaldehyde at 0.30 mM. In short, it runs like this:
(§1)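 Initial-velocity assays with purified BOLm: product added at fixed 0.30 or 0.60 mM, brassinin varied 0.05–0.30 mM at saturating PMS (1 mM); also PMS varied […] with brassinin fixed at 0.05, 0.10 or 0.15 mM; standard DEA pH 8.2 assay, HPLC quantitation.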

For assay [2], the system named is Plenodomus lingam. Nature of the assay: Activity of Leptosphaeria maculans BoLm relative to Brassinin. The note with it: tested as the 2H-labelled form.
In assay [3] the test system is Plenodomus lingam. The experiment in a line: Activity of Leptosphaeria maculans BoLm in presence of H218O relative to Brassinin. To be noted: tested as the 2H-labelled form.
The subject of assay [4] is Plenodomus lingam. The experiment in a line: Activity of Leptosphaeria maculans BoLm. In short, it runs like this:
(§2)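 BOLm purified from 3-phenylindole-induced L. maculans BJ-125 liquid cultures. Assay buffer: 20 mM DEA pH 8.2, 1.0 mM DTT, 0.1% Triton X-100, with 1.0 mM PMS as electron acceptor, which is saturating. Substrate was varied over 0.05–1.0 mM for brassinin or 0.05–2.8 mM for the carbamate. Reactions ran 20 min at 20 °C and were stopped and extracted with EtOAc. Indole-3-carboxaldehyde was quantified by HPLC-DAD against calibration curves. kcat and Km were taken from saturation curves. Four independent experiments.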

The test system of assay [5] is Plenodomus lingam. The experiment in a line: Ratio of kcat to Km for Leptosphaeria maculans BoLm. In short, it runs like this: as §2
Assay [6] has as its system Plenodomus lingam. The experiment in a line: Activity of Leptosphaeria maculans BoLm at 0.05 to 1.0 mM. The method in brief: as §2
Assay [7] concerns Plenodomus lingam. The experiment in a line: Selectivity ratio of compound to dideuterated brassinin for Leptosphaeria maculans BoLm activity. The method in brief: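 Kinetic isotope effect = (kcat/Km)H / (kcat/Km)D. Purified BOLm at pH 8.2 with saturating PMS (1.0 mM), 20 °C, 20 min. Substrate was varied over 0.05–1.0 mM (brassinin series) or 0.05–2.8 mM (carbamate series), comparing natural-abundance and deuterated substrates. Product was quantified by HPLC. Four independent experiments.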

Assay [8] deals with Plenodomus lingam. The experiment in a line: Activity of Leptosphaeria maculans BoLm in presence of BUT reagent relative to control. The method in brief: (§3)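 Purified BOLm was incubated in a reaction buffer with each modifier: BUT 10 mM, EAM 2.5 mM, NAI 2.5 mM or DEPC 2.5 mM in 100 mM phosphate pH 7.5; IAA 2.5 mM in 100 mM MES pH 6.0; PMSF 2.5 mM in 100 mM phosphate pH 8.1. Residual activity was then read in the standard brassinin/PMS HPLC assay. Result is specific activity as a percentage of untreated enzyme.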

The subject of assay [9] is Plenodomus lingam. Nature of the assay: Activity of Leptosphaeria maculans BoLm in presence of EAM reagent relative to control. In short, it runs like this:
as §3

Assay [10] has as its system Plenodomus lingam. Nature of the assay: Activity of Leptosphaeria maculans BoLm in presence of NAI reagent relative to control. The method in brief:
as §3

The subject of assay [11] is Plenodomus lingam. Nature of the assay: Activity of Leptosphaeria maculans BoLm in presence of DEPC reagent relative to control. In short, it runs like this:
as §3

In assay [12] the test system is Plenodomus lingam. Nature of the assay: Activity of Leptosphaeria maculans BoLm in presence of WRK reagent relative to control. In short, it runs like this: (§4)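 Purified BOLm was treated with the carboxyl-specific reagent (WRK or EDC, 5–50 mM) in 100 mM MES pH 6.0 at 20 °C. Aliquots taken at time intervals were assayed for residual activity in the standard brassinin/PMS HPLC assay. Activity is given as a percentage of untreated enzyme. For WRK, kobs came from ln residual activity versus time, and K_I and k2 from 1/kobs versus 1/[WRK].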

Assay [13] relates to Plenodomus lingam. Nature of the assay: Activity of Leptosphaeria maculans BoLm in presence of EDC reagent relative to control. The method in brief: as §4
For assay [14], the system named is Plenodomus lingam. The experiment in a line: Activity of Leptosphaeria maculans BoLm in presence of IAA reagent relative to control. The method in brief:
as §3

Assay [15] deals with Plenodomus lingam. Nature of the assay: Activity of Leptosphaeria maculans BoLm in presence of PMSF reagent relative to control. The method in brief:
as §3

Assay [16] relates to Plenodomus lingam. The experiment in a line: Activity of Leptosphaeria maculans BoLm at 0.05 to 2.8 mM. In short, it runs like this:
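Purified BOLm from 3-phenylindole-induced L. maculans BJ-125 cultures; substrate varied 0.05–2.8 mM with saturating PMS (1.0 mM) in 20 mM DEA pH 8.2, 1 mM DTT, 0.1% Triton X-100; 20 °C, 20 min; EtOAc extraction, HPLC-DAD quantitation of indole-3-carboxaldehyde against calibration curves; kcat, Km from saturation curves; four independent experiments.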

The test system of assay [17] is Plenodomus lingam. Nature of the assay: Ratio of kcat to Km for Leptosphaeria maculans BoLm to ratio of kcat to Km for Leptosphaeria maculans BoLm with the deuterated substrate. To be noted: tested as the 2H-labelled form.
The test system of assay [18] is Plenodomus lingam. The experiment in a line: Inhibition of Leptosphaeria maculans BoLm assessed as conversion of brassinin to indole-3-carboxaldehyde at 0.60 mM. The method in brief:
as §1

Assay [19] concerns Plenodomus lingam. Nature of the assay: Antifungal activity against Leptosphaeria maculans isolate BJ 125 assessed as growth inhibition at 0.50 mM relative to control. The assay is classed as functional. Further details: scale not given: the % may be the effect or the level left. In short, it runs like this:
(§5)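 Mycelial growth inhibition of L. maculans isolate BJ 125 tested at 0.50, 0.25 and 0.12 mM; growth compared with control cultures grown without compound under otherwise identical conditions.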

In assay [20] the test system is Plenodomus lingam. The experiment in a line: Antifungal activity against Leptosphaeria maculans isolate BJ 125 assessed as growth inhibition. Further details: scale not given: the % may be the effect or the level left. The assay is classed as functional. The method in brief:
as §5

Take `O=Cc1c[nH]c2ccccc12`: the inhibition entry in the assay on Plenodomus lingam [1] was “inactive”.

Turning to `CSC(=S)NCc1c[nH]c2ccccc12`, the Activity with Plenodomus lingam [2] stood at 26%; in the assay on Plenodomus lingam [3] it was 23%; with Plenodomus lingam [8], 95%; in the assay on Plenodomus lingam [9], 97%; with Plenodomus lingam [10], 111%; in the assay with Plenodomus lingam [11] it was 103%. The Activity in the assay on Plenodomus lingam [12] was 17%; with Plenodomus lingam [13] it was 38%; in the assay with Plenodomus lingam [14], 106%; with Plenodomus lingam [15], 108%. The Km in the assay on Plenodomus lingam [4] is 96 µM; in the assay on Plenodomus lingam [4] (tested as the 2H-labelled form), 151 µM and 94 µM and 96 µM. The kcat is 0.84 s⁻¹ and 0.47 s⁻¹ in the assay with Plenodomus lingam [4] (tested as the 2H-labelled form); 0.95 s⁻¹ in the assay on Plenodomus lingam [6]; 0.28 s⁻¹ in the assay with Plenodomus lingam [6] (tested as the 2H-labelled form). Also, the kcat/Km in the assay with Plenodomus lingam [5] was 9900 M⁻¹ s⁻¹. Also, in the assay on Plenodomus lingam [7], the Ratio turned out to be 4.

Take `COC(=O)NCc1c[nH]c2ccccc12`: the Km in the assay on Plenodomus lingam [4] was 622 µM; with Plenodomus lingam [4] (tested as the 2H-labelled form), 501 µM. The kcat/Km with Plenodomus lingam [5] came out at 9040 M⁻¹ s⁻¹; with Plenodomus lingam [5] (tested as the 2H-labelled form), 2300 M⁻¹ s⁻¹. Also, the kcat in the assay on Plenodomus lingam [16] is 5.62 s⁻¹; in the assay on Plenodomus lingam [16] (tested as the 2H-labelled form), 1.15 s⁻¹. Besides, the Ratio in the assay with Plenodomus lingam [17] was 3.9.

Consider `CSC(N)=S`, for which the inhibition result with Plenodomus lingam [18] is “inactive”. Besides, the Activity with Plenodomus lingam [19] and in the assay on Plenodomus lingam [20] was 18% in each case.

These data come from ChEMBL document CHEMBL1671808, “Brassinin oxidase mediated transformation of the phytoalexin brassinin: structure of the elusive co-product, deuterium isotope effect and stereoselectivity” (2011).
